Reference: ChEMBL document CHEMBL3616441, “Discovery of a Selective and CNS Penetrant Negative Allosteric Modulator of Metabotropic Glutamate Receptor Subtype 3 with Antidepressant and Anxiolytic Activity in Rodents” (J Med Chem, 2015)
Activity calls are given as the source filed them. The calls are words filed in the database; no cut-off is given here.

Experiments:
[1] = molecular target: Metabotropic glutamate receptor 5 (Rattus norvegicus, UniProt P31424); experiment: Modulation of rat mGlu5 receptor assessed as calcium mobilization by cell based fluorescence assay; type: functional
How it was run: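 Calcium mobilization assay with fluorescence read-out in cells expressing mGlu5; full concentration-response curves; % Glu Max is the amplitude of response with 30 μM test compound as a percentage of the maximal response to 100 μM glutamate; values averaged over n-3.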

[2] = molecular target: Metabotropic glutamate receptor 3 (Rattus norvegicus, UniProt P31422); experiment: Negative allosteric modulation of rat mGlu3 receptor assessed as calcium mobilization by cell based fluorescence assay; type: functional
How it was run: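 Cell line stably expressing rat mGlu3 with the promiscuous G-protein Gα15. Calcium mobilization with fluorescence read-out, inhibition of the glutamate response. Full concentration-response curves, top concentration 30 μM. % Glu Max is the response with 30 μM test compound as a percentage of the maximal response to 100 μM glutamate. Values averaged over n-3.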

[3] = molecular target: Metabotropic glutamate receptor 3 (Rattus norvegicus) (UniProt P31422); experiment: Negative allosteric modulation of rat mGlu3 receptor assessed as amplitude response at 30 uM relative to glutamate
How it was run: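 Calcium mobilization in cell line stably expressing rat mGlu3 with promiscuous Gα15; fluorescence read-out; amplitude of glutamate response with 30 μM test compound expressed as percentage of maximal response (100 μM glutamate); average of n = 3.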

[4] = molecular target: Metabotropic glutamate receptor 5 (Rattus norvegicus) (UniProt P31424); experiment: Modulation of rat mGlu5 receptor assessed as assessed as calcium mobilization at 30 uM by cell based fluorescence assay; type: functional
[5] = molecular target: Metabotropic glutamate receptor 5 (Rattus norvegicus) (UniProt P31424); experiment: Positive allosteric modulation of rat mGlu5 receptor assessed as calcium mobilization by cell based fluorescence assay; type: functional

Chain of Metabotropic glutamate receptor 5 (Rattus norvegicus) (P31424 21-1203 limits assumed): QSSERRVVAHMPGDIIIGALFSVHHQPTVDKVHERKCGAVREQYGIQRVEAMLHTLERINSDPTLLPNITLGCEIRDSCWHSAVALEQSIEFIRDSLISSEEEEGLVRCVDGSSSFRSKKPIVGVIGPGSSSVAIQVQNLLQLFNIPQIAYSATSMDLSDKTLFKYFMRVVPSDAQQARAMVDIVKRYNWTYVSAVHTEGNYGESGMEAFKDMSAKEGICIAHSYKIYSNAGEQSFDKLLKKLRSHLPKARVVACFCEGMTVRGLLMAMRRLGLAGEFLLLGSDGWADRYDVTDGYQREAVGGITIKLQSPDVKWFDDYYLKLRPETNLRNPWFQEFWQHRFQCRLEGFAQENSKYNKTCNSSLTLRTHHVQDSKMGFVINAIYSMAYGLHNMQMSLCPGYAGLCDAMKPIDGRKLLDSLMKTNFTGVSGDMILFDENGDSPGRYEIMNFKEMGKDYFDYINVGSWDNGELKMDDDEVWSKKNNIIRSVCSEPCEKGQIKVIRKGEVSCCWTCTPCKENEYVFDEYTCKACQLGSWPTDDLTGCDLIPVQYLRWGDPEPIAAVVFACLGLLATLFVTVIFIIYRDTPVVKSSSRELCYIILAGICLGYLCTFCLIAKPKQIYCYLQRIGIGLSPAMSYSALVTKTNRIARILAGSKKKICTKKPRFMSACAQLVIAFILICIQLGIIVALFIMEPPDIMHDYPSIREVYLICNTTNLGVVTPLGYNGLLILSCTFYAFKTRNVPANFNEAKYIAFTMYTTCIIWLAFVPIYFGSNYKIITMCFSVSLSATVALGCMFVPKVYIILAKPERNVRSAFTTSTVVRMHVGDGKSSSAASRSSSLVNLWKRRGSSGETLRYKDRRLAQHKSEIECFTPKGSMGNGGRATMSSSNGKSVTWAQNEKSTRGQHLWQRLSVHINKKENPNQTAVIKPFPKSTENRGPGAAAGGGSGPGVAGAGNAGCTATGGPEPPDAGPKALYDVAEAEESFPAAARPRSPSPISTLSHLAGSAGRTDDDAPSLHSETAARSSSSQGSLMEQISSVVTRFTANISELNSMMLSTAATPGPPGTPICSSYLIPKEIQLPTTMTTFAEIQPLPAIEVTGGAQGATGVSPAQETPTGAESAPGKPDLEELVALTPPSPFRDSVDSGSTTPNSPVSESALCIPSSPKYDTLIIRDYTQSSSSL
Chain of Metabotropic glutamate receptor 3 (P31422 whole entry): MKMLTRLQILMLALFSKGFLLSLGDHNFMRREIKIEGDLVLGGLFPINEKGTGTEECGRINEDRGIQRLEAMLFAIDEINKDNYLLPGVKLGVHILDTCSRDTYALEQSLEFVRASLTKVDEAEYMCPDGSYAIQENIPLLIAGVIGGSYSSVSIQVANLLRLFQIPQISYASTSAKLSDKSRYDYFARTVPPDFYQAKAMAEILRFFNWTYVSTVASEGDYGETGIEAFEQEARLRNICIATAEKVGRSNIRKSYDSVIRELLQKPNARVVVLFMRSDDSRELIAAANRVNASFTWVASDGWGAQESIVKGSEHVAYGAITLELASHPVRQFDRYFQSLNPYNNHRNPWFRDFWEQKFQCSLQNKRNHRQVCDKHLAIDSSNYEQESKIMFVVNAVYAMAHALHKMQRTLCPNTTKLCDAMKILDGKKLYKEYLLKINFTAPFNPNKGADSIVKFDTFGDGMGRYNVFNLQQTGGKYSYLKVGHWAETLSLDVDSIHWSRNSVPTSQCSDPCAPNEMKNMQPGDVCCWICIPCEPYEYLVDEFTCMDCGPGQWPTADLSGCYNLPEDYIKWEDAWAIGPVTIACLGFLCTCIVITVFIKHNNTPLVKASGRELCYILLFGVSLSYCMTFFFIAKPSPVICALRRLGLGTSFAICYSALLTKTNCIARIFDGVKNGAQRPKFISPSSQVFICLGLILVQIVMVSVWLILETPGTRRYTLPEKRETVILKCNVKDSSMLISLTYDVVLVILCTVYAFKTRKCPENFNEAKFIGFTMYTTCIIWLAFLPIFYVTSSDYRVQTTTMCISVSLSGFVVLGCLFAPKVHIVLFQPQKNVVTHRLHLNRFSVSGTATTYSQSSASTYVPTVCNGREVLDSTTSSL
Chain of Metabotropic glutamate receptor 5 (P31424 whole entry): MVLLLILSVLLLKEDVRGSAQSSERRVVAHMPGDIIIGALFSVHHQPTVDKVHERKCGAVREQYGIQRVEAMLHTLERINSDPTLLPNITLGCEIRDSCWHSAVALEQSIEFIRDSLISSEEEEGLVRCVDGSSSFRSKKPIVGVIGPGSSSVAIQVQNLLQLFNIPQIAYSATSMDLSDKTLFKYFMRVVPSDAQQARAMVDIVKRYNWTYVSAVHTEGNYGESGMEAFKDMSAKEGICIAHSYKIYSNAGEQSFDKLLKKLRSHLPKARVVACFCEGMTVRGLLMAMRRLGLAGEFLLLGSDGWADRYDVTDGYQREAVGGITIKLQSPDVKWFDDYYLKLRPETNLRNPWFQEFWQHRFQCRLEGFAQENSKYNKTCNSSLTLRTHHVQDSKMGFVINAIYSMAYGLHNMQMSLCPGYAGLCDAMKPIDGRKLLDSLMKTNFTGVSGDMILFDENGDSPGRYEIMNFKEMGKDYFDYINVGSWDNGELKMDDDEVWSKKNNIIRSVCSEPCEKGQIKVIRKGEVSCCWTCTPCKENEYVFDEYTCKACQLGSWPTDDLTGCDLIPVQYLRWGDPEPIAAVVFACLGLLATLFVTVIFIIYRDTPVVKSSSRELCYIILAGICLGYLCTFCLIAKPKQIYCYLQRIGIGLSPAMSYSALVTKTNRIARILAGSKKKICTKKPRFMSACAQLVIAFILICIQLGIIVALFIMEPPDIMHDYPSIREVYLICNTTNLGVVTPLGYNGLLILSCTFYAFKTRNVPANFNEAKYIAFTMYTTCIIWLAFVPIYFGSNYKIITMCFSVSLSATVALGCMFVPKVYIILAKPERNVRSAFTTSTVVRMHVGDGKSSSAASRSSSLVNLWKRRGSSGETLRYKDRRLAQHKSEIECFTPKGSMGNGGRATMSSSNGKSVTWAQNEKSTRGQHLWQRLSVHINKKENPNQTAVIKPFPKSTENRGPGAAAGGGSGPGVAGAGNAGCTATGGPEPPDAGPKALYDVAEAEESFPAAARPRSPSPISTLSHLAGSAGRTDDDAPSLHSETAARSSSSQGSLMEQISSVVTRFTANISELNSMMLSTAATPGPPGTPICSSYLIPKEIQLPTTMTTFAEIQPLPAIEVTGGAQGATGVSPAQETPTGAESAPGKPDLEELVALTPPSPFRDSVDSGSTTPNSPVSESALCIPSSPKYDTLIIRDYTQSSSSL
Chain of Metabotropic glutamate receptor 3 (Rattus norvegicus) (P31422 23-879 limits assumed): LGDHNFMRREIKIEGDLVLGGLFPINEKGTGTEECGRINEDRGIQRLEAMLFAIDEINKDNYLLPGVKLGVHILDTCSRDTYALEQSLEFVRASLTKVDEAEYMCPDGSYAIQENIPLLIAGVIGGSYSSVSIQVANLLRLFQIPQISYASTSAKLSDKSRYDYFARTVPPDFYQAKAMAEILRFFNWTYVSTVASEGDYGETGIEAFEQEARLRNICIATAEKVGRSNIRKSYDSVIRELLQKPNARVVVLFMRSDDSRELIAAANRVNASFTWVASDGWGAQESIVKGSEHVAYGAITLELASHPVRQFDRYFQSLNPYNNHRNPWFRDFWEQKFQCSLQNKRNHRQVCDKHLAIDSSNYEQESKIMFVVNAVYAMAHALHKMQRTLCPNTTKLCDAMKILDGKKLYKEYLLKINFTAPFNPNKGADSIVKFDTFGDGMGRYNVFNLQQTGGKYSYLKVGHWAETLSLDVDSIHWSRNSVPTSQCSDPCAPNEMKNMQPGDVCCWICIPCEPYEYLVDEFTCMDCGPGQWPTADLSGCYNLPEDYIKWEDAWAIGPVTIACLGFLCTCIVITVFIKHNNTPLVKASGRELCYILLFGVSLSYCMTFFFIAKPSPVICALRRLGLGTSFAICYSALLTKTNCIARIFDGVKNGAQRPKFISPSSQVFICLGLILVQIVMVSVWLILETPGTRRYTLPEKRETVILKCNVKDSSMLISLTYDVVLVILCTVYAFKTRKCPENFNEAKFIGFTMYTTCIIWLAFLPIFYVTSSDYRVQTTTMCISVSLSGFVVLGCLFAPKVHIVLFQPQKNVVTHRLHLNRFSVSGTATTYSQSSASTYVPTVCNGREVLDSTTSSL

Compound | EC50 [1] [nM] | IC50 [2] [nM] | Activity [3] [%] | Activity [4] [%] | Activity [5]
COc1ccc(N2C[C@@H](C)n3nc(COc4ccc(F)cn4)cc3C2=O)cc1 | 1380 | 320 | 1.23 | 32.3 | Active
C[C@@H]1CN(c2ccc(F)cc2)C(=O)c2cc(COc3ccc(C#N)cc3)nn21 | 1940 | 784 | 2.53 | 38.6 | Active
C[C@@H]1CN(c2ccc(Cl)cc2)C(=O)c2cc(COc3ccc(Cl)cn3)nn21 | 3310 | 1230 | 0.94 | 51.2 | Active
C[C@@H]1CN(c2ccc(F)nc2)C(=O)c2cc(COc3ccc(Cl)cn3)nn21 | > 10000 | 408 | 1.45 | 30.6 | Active
C[C@@H]1CN(c2ccc(C#N)cc2)C(=O)c2cc(COc3ccc(Cl)cn3)nn21 | 3320 | 539 | 1.84 | 23.1 | Active
C[C@@H]1CN(c2ccc(F)cc2)C(=O)c2cc(COc3ccc(C(F)(F)F)cc3)nn21 | > 30000 | 1850 | 4.13 |  | 
C[C@@H]1CN(c2ccc(F)cc2)C(=O)c2cc(COc3ccccc3Cl)nn21 | 419 | 532 | 1.63 | 84.4 | Active
C[C@@H]1CN(c2cc(F)cc(F)c2)C(=O)c2cc(COc3ccc(Cl)cn3)nn21 | > 10000 | 420 | 2.18 | 33.1 | Active
C[C@@H]1CN(c2ccc(F)cc2)C(=O)c2cc(COc3cccc(C(F)(F)F)n3)nn21 | > 30000 | 2360 | 2.06 |  | 
C[C@@H]1CN(c2c(F)cccc2F)C(=O)c2cc(COc3ccc(Cl)cn3)nn21 | 1420 | 225 | 2.06 | 40.3 | Active
C[C@@H]1CN(c2ccc(Cl)cc2)C(=O)c2cc(COc3ccc(F)cn3)nn21 | 364 | 197 | 2.17 | 51.6 | Active
C[C@@H]1CN(c2cccc(C#N)c2)C(=O)c2cc(COc3ccc(Cl)cn3)nn21 | > 10000 | 825 | 1.75 | 32.2 | Active
C[C@@H]1CN(c2ncccc2C#N)C(=O)c2cc(COc3ccc(Cl)cn3)nn21 | > 30000 | 677 | 1.35 |  | 
C[C@@H]1CN(c2ccc(F)cc2)C(=O)c2cc(COc3ccc(F)cc3F)nn21 | 307 | 417 | 1.7 | 82.3 | Active
C[C@@H]1CN(c2ccc(F)cc2)C(=O)c2cc(COc3ccccc3)nn21 | 46 | 267 | 2.21 | 87.7 | Active
COc1ccc(N2C[C@@H](C)n3nc(COc4ccc(Cl)cn4)cc3C2=O)cc1 | 4330 | 439 | 2.07 | 59.4 | Active
C[C@@H]1CN(c2ccc(F)cc2)C(=O)c2cc(COc3ccc(OC(F)(F)F)cc3)nn21 | > 30000 | 4070 | 2.66 |  | 
C[C@@H]1CN(c2cc(F)ccc2C#N)C(=O)c2cc(COc3ccc(Cl)cn3)nn21 | > 30000 | 529 | 1.55 |  | 
COc1cccnc1OCc1cc2n(n1)[C@H](C)CN(c1ccc(F)cc1)C2=O | > 30000 | 6760 | -1.14 |  | 
C[C@@H]1CN(c2ccc(F)cc2)C(=O)c2cc(COc3ncccc3C(F)(F)F)nn21 | > 30000 | 2940 | 2.11 |  | 
C[C@@H]1CN(c2ccncc2)C(=O)c2cc(COc3ccc(F)cn3)nn21 | > 30000 | 881 | 0.77 |  | 
